Experimental data: ChEMBL document CHEMBL1156852, “Synthesis and biological evaluation of simple methoxylated chalcones as anticancer, anti-inflammatory and antioxidant agents” (Bioorg Med Chem, 2010)

What was measured:
HCT-116 [1] = assay: Growth inhibition of human HCT116 cells at 500 nM after 48 hrs by propidium iodide assay; conditions: HCT-116, 48 h, read-out: GI
Calu-1 [2] = assay: Growth inhibition of human Calu1 cells at 500 nM after 24 hrs by propidium iodide assay; assay type: functional; conditions: Calu-1, 24 h, read-out: GI
PANC-1 [3] = assay: Growth inhibition of human PANC1 cells at 500 nM after 24 hrs by propidium iodide assay; assay type: functional; conditions: PANC-1, 24 h, read-out: GI
NCI-H460 [4] = assay: Growth inhibition of human H460 cells at 500 nM after 48 hrs by propidium iodide assay; conditions: NCI-H460, 48 h, read-out: GI
ACHN [5] = assay: Growth inhibition of human ACHN cells at 500 nM after 48 hrs by propidium iodide assay; conditions: read-out: GI
[6] = tested on: Radical scavenging activity; assay: Antioxidant activity assessed as radical DPPH scavenging activity at 1 mM/mL; assay type: functional
How it was run: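 DPPH radical scavenging by the Blois method. Compound stock solutions (1 mM) were mixed with 0.3 mM DPPH in methanol in a 3 mL total reaction and left to react at room temperature.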

THP-1 [7] = assay: Antiinflammatory activity in human THP1 cells assessed as inhibition of LPS-induced IL6 release at 10 uM preincubated for 30 mins before LPS challenge by ELISA; assay type: functional
THP-1 [8] = assay: Antiinflammatory activity in human THP1 cells assessed as inhibition of LPS-induced TNFalpha release at 10 uM preincubated for 30 mins before LPS challenge by ELISA; assay type: functional
PANC-1 [9] = assay: Growth inhibition of human PANC1 cells at 10 uM after 48 hrs by propidium iodide assay; conditions: PANC-1, 48 h, read-out: GI
ACHN [10] = assay: Growth inhibition of human ACHN cells at 10 uM after 48 hrs by propidium iodide assay; conditions: read-out: GI
HCT-116 [11] = assay: Growth inhibition of human HCT116 cells at 10 uM after 48 hrs by propidium iodide assay; conditions: HCT-116, 48 h, read-out: GI
[12] = Toxicity against […] assessed as cell growth; assay type: cell-based; design: concentration or dose not given beside the values
Calu-1 [13] = assay: Growth inhibition of human Calu1 cells at 10 uM after 24 hrs by propidium iodide assay; assay type: functional; conditions: Calu-1, 24 h, read-out: GI
NCI-H460 [14] = assay: Growth inhibition of human H460 cells at 10 uM after 24 hrs by propidium iodide assay; assay type: functional; conditions: NCI-H460, 24 h, read-out: GI
Calu-1 [15] = assay: Growth inhibition of human Calu1 cells at 700 nM after 24 hrs by propidium iodide assay; assay type: functional; conditions: Calu-1, 24 h, read-out: GI
HCT-116 [16] = assay: Growth inhibition of human HCT116 cells at 700 nM after 48 hrs by propidium iodide assay; conditions: HCT-116, 48 h, read-out: GI
NCI-H460 [17] = assay: Growth inhibition of human H460 cells at 700 nM after 48 hrs by propidium iodide assay; conditions: NCI-H460, 48 h, read-out: GI
PANC-1 [18] = assay: Growth inhibition of human PANC1 cells at 700 nM after 48 hrs by propidium iodide assay; conditions: PANC-1, 48 h, read-out: GI
ACHN [19] = assay: Growth inhibition of human ACHN cells at 700 nM after 48 hrs by propidium iodide assay; conditions: read-out: GI
THP-1 [20] = assay: Antiinflammatory activity in human THP1 cells assessed as inhibition of LPS-induced IL6 release at 1 uM preincubated for 30 mins before LPS challenge by ELISA; assay type: functional
How it was run: (§1)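 PMA-differentiated THP-1 cells grown in RPMI 1640 with 10% FBS, penicillin and streptomycin. Compounds in 0.5% DMSO were added and preincubated 30 min at 37 °C, then cells were stimulated with E. coli 0127:B8 LPS. Released cytokine was quantified with a BD Biosciences kit per the manufacturer. Percent inhibition of release was calculated versus control. Cytotoxicity was checked in parallel by CCK-8.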

THP-1 [21] = assay: Antiinflammatory activity in human THP1 cells assessed as inhibition of LPS-induced TNFalpha release at 1 uM preincubated for 30 mins before LPS challenge by ELISA; assay type: functional
How it was run: as §1

SMILES	Activity [6] [%]	inhibition at 10 µM (THP-1 [7]) [%]	inhibition at 10 µM (THP-1 [8]) [%]	inhibition of growth at 10 µM (PANC-1 [9]) [%]	inhibition of growth at 10 µM (ACHN [10]) [%]	inhibition of growth at 10 µM (HCT-116 [11]) [%]	Activity [12] [%]	inhibition of growth at 10 µM (Calu-1 [13]) [%]	inhibition of growth at 10 µM (NCI-H460 [14]) [%]	also measured
Nc1ccn([C@@H]2O[C@H](CO)[C@@H](O)C2(F)F)c(=O)n1 [GEMCITABINE]	–	–	–	–	–	–	–	–	–	inhibition of growth at 0.5 µM (HCT-116 [1]): 76%; inhibition of growth at 0.5 µM (Calu-1 [2]): 70%; inhibition of growth at 0.5 µM (PANC-1 [3]): 71%; inhibition of growth at 0.5 µM (NCI-H460 [4]): 68%; inhibition of growth at 0.5 µM (ACHN [5]): 70%
COc1ccc(O)c(C(C)(C)C)c1.COc1ccc(O)cc1C(C)(C)C	74	–	–	–	–	–	–	–	–	–
COc1cc(/C=C/C(=O)c2ccc(Cl)cc2)cc(OC)c1OC	36.5	100	98	66	57	92	79	67	54	–
COc1cc(/C=C/C(=O)c2ccccc2)cc(OC)c1OC	47.2	100	100	7	33	0	73	7	15	–
COc1ccc(/C=C/C(=O)c2ccc(Cl)cc2)c(OC)c1	26.4	12	0	29	28	22	0	28	29	–
COc1ccc(/C=C/C(=O)c2ccccc2)c(OC)c1	38	100	98	94	93	95	79	91	92	–
COc1ccc(/C=C/C(=O)c2ccc(OC)cc2OC)c(OC)c1	31.3	81	2	43	48	31	35	32	38	–
CN1CC[C@H](c2c(O)cc(O)c3c(=O)cc(-c4ccccc4Cl)oc23)[C@H](O)C1 [ALVOCIDIB]	–	–	–	–	–	–	–	–	–	inhibition of growth at 0.7 µM (Calu-1 [15]): 68%; inhibition of growth at 0.7 µM (HCT-116 [16]): 71%; inhibition of growth at 0.7 µM (NCI-H460 [17]): 84%; inhibition of growth at 0.7 µM (PANC-1 [18]): 75%; inhibition of growth at 0.7 µM (ACHN [19]): 68%
C[C@@H]1C[C@H]2[C@@H]3CCC4=CC(=O)C=C[C@]4(C)[C@@]3(F)[C@@H](O)C[C@]2(C)[C@@]1(O)C(=O)CO [DEXAMETHASONE]	–	–	–	–	–	–	0	–	–	inhibition at 1 µM (THP-1 [20]): 84%; inhibition at 1 µM (THP-1 [21]): 73%
COc1ccc(/C=C/C(=O)c2ccc(Cl)cc2Cl)c(OC)c1	11.3	6	0	35	35	26	2	30	29	–
COc1ccc(C(=O)/C=C/c2ccc(OC)cc2OC)cc1	32.3	39	0	36	45	37	29	31	38	–
